Source: ChEMBL document CHEMBL1275367, “Diastereoselective synthesis of aryloxy phosphoramidate prodrugs of 3'-deoxy-2',3'-didehydrothymidine monophosphate” (J Med Chem, 2010)
pEC50: −log10 of the molar value.

Key:
[1] = system: Human immunodeficiency virus 1; assay: Antiviral activity against HIV1 3B infected in human CEM/0 cells assessed as inhibition of virus-induced cytopathicity after 4 to 5 days; assay type: functional, organism-based; settings: Human immunodeficiency virus 1, 3B, CCRF-CEM
[2] = system: Human immunodeficiency virus 2; assay: Antiviral activity against HIV2 ROD infected in human CEM/0 cells assessed as inhibition of virus-induced cytopathicity after 4 to 5 days; assay type: functional, organism-based; settings: Human immunodeficiency virus 2, ISOLATE ROD, CCRF-CEM
[3] = system: Human immunodeficiency virus 2; assay: Antiviral activity against HIV2 ROD infected in human CEM/TK- cells assessed as inhibition of virus-induced cytopathicity after 4 to 5 days; assay type: functional, organism-based; settings: Human immunodeficiency virus 2, ISOLATE ROD
[4] = Cytotoxicity against human CEM/0 cells; assay type: cell-based, CCRF-CEM
Outline: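 Proliferation of CEM cells measured by Coulter particle counting across a range of compound concentrations. CC50 is the concentration inhibiting cell proliferation by 50%.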

[5] = system: Moloney murine sarcoma virus; assay: Antiviral activity against murine sarcoma virus infected in murine C3H/3T3 cells assessed as inhibition of virus-induced cell transformation

SMILES | pEC50 [1] | pEC50 [2] | pEC50 [3] | pEC50 [5] | CC50 [4] [nM]
COC(=O)[C@H](C)N[P@](=O)(OC[C@@H]1C=C[C@H](n2cc(C)c(=O)[nH]c2=O)O1)Oc1ccc(C)cc1 | 6.92 | 6.85 | 7.49 | 5.74 | 79000
COC(=O)[C@H](C)N[P@@](=O)(OC[C@@H]1C=C[C@H](n2cc(C)c(=O)[nH]c2=O)O1)Oc1ccc(OC)cc1 | 5.96 | 6.07 | 5.72 | 5.28 | 235000
COC(=O)[C@H](C)N[P@@](=O)(OC[C@@H]1C=C[C@H](n2cc(C)c(=O)[nH]c2=O)O1)Oc1ccc(C)cc1 | 6.09 | 6.34 | 5.68 | 5.74 | > 250000
COC(=O)[C@H](C)N[P@](=O)(OC[C@@H]1C=C[C@H](n2cc(C)c(=O)[nH]c2=O)O1)Oc1ccccc1C | 5.89 | 5.96 | 5.72 | 5.01 | > 250000
Cc1cn([C@H]2C=C[C@@H](CO)O2)c(=O)[nH]c1=O [STAVUDINE] | 6.08 | 6.12 | 3.88 | 5.60 | > 250000

Second part, led by results:

pEC50 [1] | pEC50 [2] | pEC50 [3] | pEC50 [5] | SMILES | CC50 [4] [nM]
5.89 | 5.89 | 5.54 | 5.40 | COC(=O)[C@H](C)N[P@@](=O)(OC[C@@H]1C=C[C@H](n2cc(C)c(=O)[nH]c2=O)O1)Oc1ccccc1C | > 250000
6.92 | 6.35 | 6.60 | 6.14 | COC(=O)[C@H](C)N[P@@](=O)(OC[C@@H]1C=C[C@H](n2cc(C)c(=O)[nH]c2=O)O1)Oc1cccc2ccccc12 | 107000
6.82 | 6.80 | 6.89 | 6.28 | COC(=O)[C@H](C)N[P@](=O)(OC[C@@H]1C=C[C@H](n2cc(C)c(=O)[nH]c2=O)O1)Oc1cccc2ccccc12 | 70000
6.82 | 6.85 | 7.32 | 5.70 | COC(=O)[C@H](C)N[P@](=O)(OC[C@@H]1C=C[C@H](n2cc(C)c(=O)[nH]c2=O)O1)Oc1ccc(OC)cc1 | 77000
